In the library only some 1.8% were active in any assay of this set; here they are far more common.
STAT3 inh-1: STAT3 signaling inhibition; U3A cells, IL-6 STAT3-luciferase reporter, luminescence; host cell line lacks STAT1; inhibition, % at 5.5 µM; actives 0.89% (n = 190,000);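 active = inhibition above the mean inhibition across all screened compounds plus 3 SD, cut at about 44% in these data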;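 note: 0% = DMSO only wells and 100% = 100 µM nifuroxazide control wells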
STAT3 act: STAT3 signaling activation; U3A cells, IL-6 STAT3-luciferase reporter, luminescence; 100% = signal with IL-6 EC80 alone; actives 0.91% (n = 190,000); activation (% of control), % at 5.6 µM;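 active = activation above the screen-wide mean of compound activation plus 3 SD, cut at about 130% in these data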;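 note: 0% = background luminescence of wells with medium and substrate only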
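Material: human U3A cells carrying STAT3-luciferase construct. Measured by: reporter luminescence signal. Timing: compound 1 h, then IL-6 6 h at 37 °C.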
PERK inhibitor: human PERK inhibition, primary cell-based screen; Q9NZJ5; CHO PERK-DD fusion, SEAP luminescence translation reporter; inhibition, % at 5.6 µM; actives 0.17% (n = 220,000);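 active = inhibition above the mean inhibition of all tested compounds plus 3 SD, set separately per screening campaign, cut at about 2.9% in these data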;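 note: PERK kinase domain activated by AP20187 dimerizer at 100 nM; 0% = DMSO with dimerizer and 100% = rapamycin at 8.4 µM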
STAT1 inh: inhibitors of IFN-gamma induced STAT1 signaling; NIH 3T3 STAT1-luciferase reporter, luminescence; inhibition, % at 5.5 µM; actives 0.35% (n = 200,000); AID 920;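 active = inhibition above a set limit, the mean inhibition across all tested compounds plus 3 SD, cut at about 34% in these data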;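 note: 0% = IFN-gamma with DMSO and 100% = IFN-gamma with 300 µM nifuroxazide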
STAT3 inh-2: confirmation of STAT3 signaling inhibitors. U3A cells, IL-6 STAT3 luciferase reporter, luminescence; cell line lacks STAT1. actives 45% (n = 1,200). inhibition, % at 5.7 µM. shares compounds with STAT3 inh-1;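 active = inhibition above the hit cutoff computed for the primary STAT3 screen, cut at about 44% in these data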;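 note: 0% = IL-6 plus DMSO and 100% = IL-6 plus nifuroxazide control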
NFkB inh 2: counter-screen for STAT3 inhibitors: NF-kappaB inhibition | shares compounds with STAT3 inh-1 | HEK293T NF-kB luciferase reporter, TNF-alpha induced | inhibition, % at 5.7 µM | actives 36% (n = 1,200) | AID 1308;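 active = inhibition above the mean of solvent-only control wells plus 3 SD, cutoff set per campaign, cut at about 13% in these data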;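 note: 0% = TNF-alpha with DMSO and 100% = TNF-alpha with MG high control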
STAT1 inh STAT3c: STAT1 inhibition in STAT3 inhibitor counter-screen; shares compounds with STAT3 inh-1; NIH 3T3 STAT1-luciferase reporter, IFN-gamma induced, luminescence; inhibition, % at 5.7 µM; actives 27% (n = 1,200); AID 1317;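 active = inhibition above the mean plus 3 SD of solvent-only control wells, limit set per screening run, cut at about 16% in these data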;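 note: 0% = DMSO with IFN-gamma and 100% = nifuroxazide control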
An asterisk follows results filed as active; . = no result given.

SMILES	STAT3 inh-1	STAT3 act	PERK inhibitor	STAT1 inh	STAT3 inh-2	NFkB inh 2	STAT1 inh STAT3c
N#Cc1c(NC(=O)CSc2nc(N)cc(=O)[nH]2)sc2c1CCCCCC2	43.2	64.6	0.1	6.2	.	.	.
C=CCNCCOCCOc1ccccc1-c1ccccc1	6.4	100.6	-0.9	3.9	.	.	.
COc1ccccc1NC(=O)CN1CCC(c2nc3ccccc3[nH]2)CC1	-1.6	105.3	-0.9	1.4	.	.	.
COc1ccc(-c2cn(-c3ccc(OC)cc3)c3[n+]2-c2ccccc2CC3)cc1	73.2*	37.5	0.3	29.1	79.0*	3.3	23.4*
CC(=O)c1ccc(NC(=O)c2cnn3ccccc23)cc1	82.9*	35.6	0.3	85.5*	.	.	.
Cc1ccccc1Nc1nc(N)nc(COC(=O)c2cccn2C)n1	-5.5	113.7	-0.4	-45.5	.	.	.
CCCCOC(=O)c1[nH]c2c(c1C)C(=O)CC(c1cc(OC)c(OC)c(OC)c1)C2 (stereo not given)	52.9*	56.9	-1.3	23.1	62.9*	23.5*	24.3*
Cc1nc2nc(-c3ccccc3)cc(=O)n2[nH]1	3.4	101.3	3.0*	23.4	.	.	.
CCc1ccc2c(c1)C(c1ccc([N+](=O)[O-])cc1)=NNC(c1ccc(F)cc1)=N2	11.7	95.1	-0.9	-5.1	.	.	.
CS(=O)(=O)N1CCc2cc(S(=O)(=O)NCCNS(=O)(=O)c3ccc4c(c3)CCN4S(C)(=O)=O)ccc21	-2.7	106.8	0.8	3.0	.	.	.
Cc1ccc(C(=O)Nc2ccc3nccnc3c2)cc1	52.5*	61.1	1.6	7.7	22.6	-22.7	-83.9
FC(F)(F)c1cccc(NC(=S)Nc2cccc(NC(=S)Nc3cccc(C(F)(F)F)c3)n2)c1	.	.	-0.5	.	.	.	.
N#C/C(=C/c1cccn1-c1cccc(C(=O)O)c1)c1ccc(F)cc1	2.3	104.5	0.6	-4.5	.	.	.
COc1ccc(C(=O)Nc2ccc(-c3cn4ccsc4n3)cc2)cc1S(=O)(=O)N1CCOCC1	32.4	79.2	-1.0	12.2	.	.	.
Cc1ccc(-c2nc3cc(NC(=O)C(C)C)ccc3o2)cc1	45.2*	63.4	0.2	-95.4	-0.9	-37.6	-216.5
C(=N\Nc1ccc2ccccc2n1)/c1ccc2c(c1)OCCO2	108.0*	13.4	1.1	88.8*	.	.	.
Nc1nnc(SCC(=O)c2ccco2)s1	-1.8	105.3	1.2	1.6	.	.	.
COC(=O)c1ccc(C(=O)OC)c(NC(=S)N2CCC(C)CC2)c1	-7.7	104.1	0.0	3.5	.	.	.
Cc1ccc(S(=O)(=O)N(C)c2ccc(C(=O)N3CCN(Cc4ccc5c(c4)OCO5)CC3)cc2)cc1	54.0*	57.7	-1.2	13.3	45.5*	10.1	-0.1
O=C(NCc1ccncc1)C(=O)N/N=C/c1ccc(OCc2ccccc2)cc1	1.7	98.4	0.7	-2.3	.	.	.
Cc1cccc(-c2nc3cc(NC(=O)C4CCCO4)ccc3o2)c1 (stereo not given)	71.7*	41.8	0.3	-33.7	45.9*	-4.6	-76.5
CC1=NC(=O)C(N=Nc2cccc(C(=O)O)c2)N1c1ccccc1 (stereo not given)	64.9*	45.5	0.7	28.8	41.4	17.9*	-30.2
CN(C)S(=O)(=O)N(CC(=O)Nc1cccc(F)c1)c1ccccc1	1.5	101.7	-0.3	-3.0	.	.	.
O=C(c1ccc(Cl)s1)N1CCN(c2nc3ccccc3s2)CC1	35.8	74.4	0.1	12.4	.	.	.
Cc1ccc(NC(=O)N2CCc3ccccc32)cc1	55.7*	55.8	0.6	11.2	19.0	-2.9	-93.0
SMILES	STAT3 inh-1	STAT3 act	PERK inhibitor	STAT1 inh	STAT3 inh-2	NFkB inh 2	STAT1 inh STAT3c
O=C(c1ccc2c(c1)OCO2)N1CCC(Cc2ccccc2)CC1	.	.	0.7	.	.	.	.
N#CC(C#N)=C(N)CSc1cccc[n+]1[O-]	-4.1	107.9	0.3	-2.7	.	.	.
Oc1ccc(-c2cn3cc(C(F)(F)F)ccc3n2)cc1	83.4*	29.5	-0.6	2.4	80.5*	38.9*	18.1*
C=C(C)CNC(=S)Nc1cccc(N)n1	5.0	99.9	-0.4	4.5	.	.	.
CNc1nnc(-c2ccc(N(C)C)cc2)s1	53.3*	56.9	0.3	14.5	19.1	-9.5	-57.4
COC(=O)Oc1ccc(/C=N/NC(=O)CSCc2ccccc2Br)cc1OC	57.5*	54.9	0.2	8.9	65.9*	1.6	12.2
CCCc1ccc(-c2ccc(/C=C/C(=O)O)cc2)nc1	96.5*	19.5	1.7	-24.4	93.9*	69.3*	-35.4
Cc1ccc(O)c(-c2cc(-c3cccc(F)c3)n[nH]2)c1	-37.2	132.3	-1.4	-5.5	.	.	.
Cc1cccc(Nc2nc(-c3c(C)nc4ccccn34)cs2)c1	58.0*	56.4	-0.3	12.3	62.3*	17.8*	15.6
N#Cc1c(NC(=O)CSc2ncn[nH]2)sc2c1CCCCC2	70.7*	44.5	0.0	30.2	67.7*	29.6*	-1.2
COc1ccc(CC(=O)n2[nH]c(=O)cc(C)c2=O)cc1OC	.	.	1.4	.	.	.	.
O=C1c2ccccc2C(=O)C1c1ccc2ccccc2n1	49.0*	62.6	0.0	-25.4	8.1	41.6*	-27.0
Cc1ccc(-n2c(C)cc(C(=O)COc3cccnc3[N+](=O)[O-])c2C)cc1	42.9	65.3	-0.7	13.5	.	.	.
O=Nc1c2ccc[nH]c-2c2ccc([N+](=O)[O-])cc12	23.8	82.7	1.0	-20.1	.	.	.
CCCCCCCCn1c2c(c(=N)c3ccccc31)CCC2	84.8*	29.2	0.1	29.9	87.8*	29.9*	31.0*
N/C(=N\OC(=O)N1CCOCC1)c1ccc(Br)cc1	8.9	95.6	0.0	-19.7	.	.	.
CC1(C)CC(N2CCN(c3ccccc3)CC2)=CC(=[N+]2CCCC2)C1	80.4*	36.8	-0.2	23.6	76.8*	-1.8	27.0*
O=C1c2ccccc2C(=O)C1c1nccc2ccccc12	62.5*	51.3	-0.1	-23.1	4.4	48.9*	-26.0
Nc1cc(-c2ccc(Br)cc2)nn1Cc1ccccc1	67.0*	46.1	1.6	-27.2	58.5*	6.8	-35.0
Oc1c(C=Nc2ccccc2)sc2ccccc12	65.9*	47.7	0.8	-20.2	-16.2	-28.8	-21.3
CC1CC(=O)C2=C(C1)Nc1ccccc1N=C2 (stereo not given)	-3.6	104.0	-0.8	9.9	.	.	.
Cc1ccc2nc(-c3cccc(N)c3)oc2c1	55.0*	56.9	-0.6	20.0	17.2	-10.2	-109.8
C[C@H](NC(=O)OC(C)(C)C)C(=O)N/N=C/c1ccc2nccnc2c1	.	.	0.8	.	.	.	.
Cn1c(-c2ccc(N)cc2)nc2ccccc21	9.2	97.4	-0.5	-9.4	.	.	.

Screening results (PubChem)
